Hit rate of the full screen: of about 260,000 compounds, about 960 (0.37%) were called active. Only a selection was taken, and actives are over-represented in it overall. Unmarked numbers belong to inactive results.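 The calls were made as follows: active = mean E-selectin-positive cell signal at least 10% of the positive control, reached in at least 60% of replicates, without over 20% cell loss; inconclusive = no rule given, readout overlaps actives, possibly toxicity-flagged; inactive = the rest, including those meeting only one limit.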

The target of this assay is E-selectin (Homo sapiens) (UniProt P16581). Nature of the assay: E-selectin induction in HUVECs, primary screen, imaging, HUVEC, immunofluorescence imaging, single point (AID 686992).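 Also: signal is the percent of cells scored E-selectin positive by PE staining.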 Particulars: at 7.58 µM, stronger effect = higher value, normalized: neutral wells 0, TNF-alpha wells 100. A digest of the protocol: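 Assay system: HUVEC, human umbilical vein endothelial cells / Amount: 3,000 HUVEC/well / Controls: TNF-alpha positive control, DMSO neutral control / Compound dosing: single concentration / Medium: EGM-2 over gelatin coat / Evaluation: percent E-selectin-positive cells / Signal: immunofluorescence imaging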
Chain of E-selectin (Homo sapiens) (P16581 whole entry, looked up): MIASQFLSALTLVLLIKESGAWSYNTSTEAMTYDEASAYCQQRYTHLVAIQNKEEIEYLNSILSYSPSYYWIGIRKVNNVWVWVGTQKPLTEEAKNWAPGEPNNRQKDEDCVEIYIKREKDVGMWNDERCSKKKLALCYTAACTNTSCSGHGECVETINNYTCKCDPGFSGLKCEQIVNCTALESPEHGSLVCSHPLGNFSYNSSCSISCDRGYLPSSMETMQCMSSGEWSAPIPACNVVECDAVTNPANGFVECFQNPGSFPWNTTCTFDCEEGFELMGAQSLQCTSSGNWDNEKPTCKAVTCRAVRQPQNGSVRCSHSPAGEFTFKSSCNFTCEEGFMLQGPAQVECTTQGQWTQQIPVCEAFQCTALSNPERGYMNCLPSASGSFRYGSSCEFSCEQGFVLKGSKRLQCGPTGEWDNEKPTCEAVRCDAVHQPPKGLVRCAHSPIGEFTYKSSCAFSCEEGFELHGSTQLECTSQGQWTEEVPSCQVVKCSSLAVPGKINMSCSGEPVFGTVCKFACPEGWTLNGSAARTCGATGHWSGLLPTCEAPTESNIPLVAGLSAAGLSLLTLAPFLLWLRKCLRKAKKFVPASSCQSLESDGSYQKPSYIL
As to `COC(=O)C(C)NC(=O)COc1ccc2ccccc2c1` (stereo not drawn), the activation was 0.228%.

Consider `CCCNC(=O)c1cc2c(c(-c3cccc(-c4ccc(C#N)cc4)c3)n1)[C@@H](CCO)N(C(=O)CC)C2`, for which the activation is 1.79%.

Turning to `COc1cccc(C(=O)Nc2ccc3nc4n(c(=O)c3c2)CCCCC4)c1`, the activation was 0.059%.

As for `C[C@H]1CN([C@@H](C)CO)C(=O)Cc2cc(NC(=O)Nc3ccc(F)cc3)ccc2O[C@H]1CN(C)C(=O)Nc1ccc(C(F)(F)F)cc1`, the activation was 29.7% (active).

As to `CC1(C(=O)Nc2cccc3c2CCCC3)CCN1C(=O)C1(c2ccccc2)CC1` (stereo not drawn), the activation is 0.283%.

As to `COC(=O)N1Cc2ccnnc2CC1c1ccccc1Br` (stereo not drawn), the activation is -0.184%.

Regarding `Cc1cc(C)n2c(Nc3c(C)cccc3C)c(CCc3ccccc3)nc2n1`, the activation is 0.0345%.

In the case of `CC(C)NC(=O)Nc1ccc2c(c1)C(=O)N([C@@H](C)CO)C[C@@H](C)[C@H](CN(C)Cc1ccc(C(=O)O)cc1)O2`, the activation is 56.9% (active).

As to `COc1ccc(NC(=O)Nc2ccc3c(c2)C(=O)N([C@@H](C)CO)C[C@H](C)[C@@H](CN(C)S(=O)(=O)c2ccc(Cl)cc2)O3)cc1`, the activation is 8.29%.

`COc1ccc(C2/C(=C(/O)c3ccccc3)C(=O)C(=O)N2C)c(OC)c1` (stereo not drawn): the activation was 0.122%.

Regarding `COc1ccc(CN(C)C[C@H]2Oc3c(NC(=O)c4cnccn4)cccc3C(=O)N([C@H](C)CO)C[C@@H]2C)cc1`, the activation is 39% (active).

On to `COc1ccc(CN(C)C[C@H]2Oc3ccc(NC(=O)Cn4cnnn4)cc3CC(=O)N([C@@H](C)CO)C[C@@H]2C)cc1`, for which the activation is 52.1% (active).

For `C[C@@H]1CN([C@H](C)CO)C(=O)c2c(c3ccccc3n2C)-c2ccccc2CO[C@@H]1CN(C)Cc1ccccc1C(F)(F)F`, the activation is 30.5% (active).

Turning to `C[C@@H]1CN([C@@H](C)CO)C(=O)Cc2cc(NC(=O)C3CC3)ccc2O[C@@H]1CN(C)S(C)(=O)=O`, the activation is -0.338%.

Regarding `COc1ccc(OC)c(C(O)c2ncc(-c3cccc(C(F)(F)F)c3)[nH]2)c1` (stereo not drawn), the activation is -0.085%.

`COc1ccc(-c2nn(-c3ccccc3)cc2/C=N/Nc2ccccn2)cc1OC`: the activation was -1.26%.

As to `COc1ccc(Sc2ccc(NC(=O)c3cccc(Cl)c3)cc2C#N)cc1`, the activation was 2.08%.

Regarding `C[C@@H]1CN([C@H](C)CO)C(=O)c2cccc(NC(=O)Nc3cccc4ccccc34)c2O[C@@H]1CN(C)C(=O)Nc1cccc2ccccc12`, the activation was -0.224%.

`Cc1cnc(CN(C)C(=O)CC2C(=O)NCCN2Cc2cccc(F)c2F)[nH]1` (stereo not drawn): the activation is -0.473%.

With `O=C(C[C@H]1CC[C@@H]2[C@H](COC[C@H](O)CN2CCC(F)(F)F)O1)NCC1CC1`, the activation is -0.0615%.

In the case of `C[C@H]1CN([C@@H](C)CO)C(=O)c2cccc(NC(=O)c3cnccn3)c2O[C@@H]1CN(C)Cc1ccc(Oc2ccccc2)cc1`, the activation was 0.0435%.

As for `COc1ccc(NC(=O)N(C)C[C@@H]2Oc3c(NS(=O)(=O)c4cn(C)cn4)cccc3C(=O)N([C@H](C)CO)C[C@@H]2C)cc1`, the activation was -11.1%.

As to `C[C@@H]1CN([C@H](C)CO)C(=O)Cc2cc(NC(=O)Cc3cn(C)c4ccccc34)ccc2O[C@@H]1CN(C)Cc1ccc(C(F)(F)F)cc1`, the activation was 275% (active).

With `C/C=C/c1cnc2c(c1)C(=O)N([C@@H](C)CO)C[C@H](C)[C@@H](CN(C)C(=O)C1CC1)O2`, the activation is 0.382%.

Turning to `COc1ccc(C(=O)Nc2ccccc2C(=O)N2CCN(c3ccccc3)CC2)cc1`, the activation was 0.169%.

Turning to `Cn1c(Nc2ccc(F)cc2)nc2cc(-c3ccsc3)sc2c1=O`, the activation was 0.0175%.

Take `CCCN1C[C@@H](C)[C@@H](OC)CN(C)C(=O)c2cc(NC(=O)CC(F)(F)F)ccc2OC[C@H]1C`: the activation is 0.11%.

As to `COC(=O)C[C@@H]1CC[C@H]2[C@H](COc3ccc(NC(=O)c4ccccc4F)cc3C(=O)N2C)O1`, the activation was 0.0145%.

As to `CN1C(=O)c2cc(NC(=O)C3CCC3)ccc2OC[C@@H]2O[C@@H](CC(=O)NCc3ccccc3F)CC[C@@H]21`, the activation is -0.028%.

For the compound `CN1C(=O)c2cc(NC(=O)C3CCCC3)ccc2OC[C@H]2O[C@H](CC(=O)NCc3ccccc3F)CC[C@H]21`, the activation was 0.0215%.

On to `Cc1nc(-c2ccc(F)cc2)c(CC(=O)Nc2cc(S(=O)(=O)N3CCCCC3)ccc2C)s1`, for which the activation was -1.09%.

As to `COc1ccc(C(C)(O)c2nc(-c3ccc(C)c(C)c3)cs2)cc1` (stereo not drawn), the activation was -0.298%.

As for `Cc1ccc(CC2(C)C(=O)Nc3ccc(OC(F)(F)F)cc32)cc1` (stereo not drawn), the activation was -0.201%.

These data come from PubChem BioAssay AID686992 (Broad Institute, 2013).
